Measured values collected from several papers.
Each line is one published result; the experiments were not run side by side. In brackets after ≈: the same amount, converted by molar mass.

Structure (SMILES) | tested on | effect on | method | concentration | measurement | value
O=C(CN1C(=O)/C(=C/c2cccs2)SC1=S)Nc1ccccc1 | A549 | cell growth or viability | MTT | 10 µM | inhibition | 23.5%
COc1ccc(-c2ccc(-c3ccc(C(=N)N)nc3)s2)cc1Cl | U-251 | cell growth or viability | SRB | – | GI50 | 1.82 µM
COc1cc(Nc2nccc(-c3cnn4nc(OC)ccc34)n2)cc(C(F)(F)F)c1 | NCI-H2286 | cell growth or viability | ATP luminescence | – | IC50 | 0.16 µM
CO/N=C1\CN(c2nc3c(cc2F)c(=O)c(C(=O)O)cn3C2CC2)CC1CN (stereo not drawn) | Moraxella catarrhalis | microbial growth | – | – | MIC | 2 µg/mL (≈ 5.14 µM)
O=C(Cc1c[nH]c2ccccc12)Nc1cccc(F)c1 | – | ABTS scavenging | – | – | IC50 | 1.12 µM
O=C(Nc1ccccc1-c1ccc(F)c(F)c1)c1nccnc1C(F)(F)F | Colletotrichum gloeosporioides | microbial growth | – | – | EC50 | > 100 µg/mL
CC(C)C[C@H](NC(=O)[C@H](Cc1ccccc1)NC(=O)c1cnccn1)B(O)O | NCI-H1048 | cell growth or viability | ATP luminescence | – | IC50 | 0.017 µM
O=C(CN1C(=O)/C(=C/c2ccccc2O)SC1=S)Nc1ccccc1 | A549 | cell growth or viability | MTT | 10 µM | inhibition | 34.5%
O=C(Cc1c[nH]c2ccccc12)Nc1ccc(F)c(F)c1 | – | ABTS scavenging | – | – | IC50 | 1.08 µM
O=C(CN1C(=O)/C(=C/c2cccc(O)c2)SC1=S)Nc1ccccc1 | PC-3 | cell growth or viability | MTT | 10 µM | inhibition | 12.6%
COc1cc(NC(=O)Cc2c[nH]c3ccccc23)ccc1C | – | ABTS scavenging | – | – | IC50 | 1.11 µM
Clc1ccccc1C(c1ccccc1)(c1ccccc1)n1ccnc1 | Mucor | microbial growth | disc diffusion | 20000 µg/mL | inhibition zone | 22 mm
